Test results: ChEMBL document CHEMBL1131072, “Synthesis, physicochemical properties, and evaluation of N-substituted-2-alkyl-3-hydroxy-4(1H)-pyridinones” (J Med Chem, 1998)
One block for each molecule: values may come before it.

What was measured:
[1] = Partition coefficient (logD7.4); assay type: physicochemical; details: octanol/water, pH 7.4
How it was run: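 Shake-flask used a 100:1 or 1:100 phase ratio, 1 h stirring, centrifugation, and aqueous absorbance, repeated at least four times. Fe complexes were made at 10:1 ligand:Fe (10^-3/10^-4 M) and read at 460 nm. Reported as mean ± SD.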

[2] = tested on: Rattus norvegicus; test: The amount iron excretion in the bile duct-cannulated rats when iron chelator administered subcutaneously at dose 142 mg/kg; assay type: functional; details: route subcutaneous
How it was run: (§1)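 Non-iron-overloaded male Fischer rats (200–240 g) with bile-duct cannulas in metabolic cages. Control bile/urine was collected for 3 h; chelator was then given subcutaneously or by gavage. Bile was collected in 3-h fractions over 24 h, plus 24-h urine. Iron was measured by bathophenanthroline colorimetry (TCA/HCl, 65 °C 4 h, A535) against iron standards after blank subtraction.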

[3] = tested on: Rattus norvegicus; test: The amount iron excretion in the bile duct-cannulated rats when iron chelator administered orally at dose 142 mg/kg; assay type: functional; details: route oral; how it was run: as §1
[4] = Compound was determined for their affinity constants(log K3) with Fe(III) complex.; assay type: ADME
How it was run: (§2)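 Stepwise constants K1, K2 and K3 came from simultaneous spectrophotometric/potentiometric pH titrations of ligand with iron(III). Parameters were obtained by global optimization over titrations at several ligand and iron(III) concentrations, using the Fe3+/L− stepwise model (FeL2+, FeL2+, FeL3).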

[5] = Compound was determined for their affinity constants(log K2) with Fe(III) complex.; assay type: ADME; how it was run: as §2
[6] = Compound was tested for equilibrium constants (pKa1) potentiometrically; assay type: physicochemical; details: read-out: pKa1
How it was run: (§3)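 Potentiometric titration in 0.1 M KCl (25 mL), acidified with 0.2 M HCl and titrated with 0.2 M KOH in 0.01-mL increments. Run at 25 ± 0.5 °C under argon, with the electrode zero set by a blank titration (Gran's plot). Data were fitted with TITRFIT; pKa accuracy ±0.02 pH unit.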

[7] = Compound was determined for their affinity constants(log K1) with Fe(III) complex.; assay type: ADME
How it was run: (§4)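 Stepwise Fe(III) stability constants (K1, K2, K3) came from simultaneous spectrophotometric/potentiometric pH titrations of ligand with iron(III) at several ligand and Fe(III) concentrations. Parameters were fitted by global optimization, and spectra were followed across pH.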

[8] = tested on: Rattus norvegicus; test: The amount iron excretion in the bile duct-cannulated rats when iron chelator administered orally at dose 132 mg/kg; assay type: functional; details: route oral; how it was run: as §1
[9] = Compound was tested for equilibrium constants (pKa1) spectrophotometrically.; assay type: physicochemical; details: read-out: pKa1
How it was run: (§5)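 The UV/vis spectrum was recorded alongside each potentiometric titration step: 0.1 M KCl, HCl-acidified, titrated with 0.2 M KOH at 25 ± 0.5 °C under argon. Spectral data were fitted with TITRFIT (modified NONLIN) to give pKa, accurate to ±0.02 pH unit.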

[10] = Potentiometric values of pKa2 and pKa3
[11] = tested on: Rattus norvegicus; test: The amount iron excretion in the bile duct-cannulated rats when iron chelator administered subcutaneously at dose 132 mg/kg; assay type: functional; details: route subcutaneous; how it was run: as §1
[12] = Compound was determined for their EDTA competition value(log beta3) of affinity constants.; assay type: ADME
How it was run: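 Spectrophotometric competition against EDTA on an automated titration system. The iron(III) complex was prepared at 5:1 ligand:Fe molar ratio in 0.1 M MOPS, pH 7.4, then titrated with EDTA. Spectral data were fitted in COMPT1 to give log β3, accurate to ±0.02 log unit.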

[13] = Compound was tested for equilibrium constants (pKa2) of the (hydroxyalkyl)pyridinone corresponds to the 3-hydroxy function spectrophotometrically..
[14] = Compound was tested for equilibrium constants (pKa2) of the (hydroxyalkyl)pyridinone corresponds to the 3-hydroxy function potentiometrically
[15] = Spectrophotometric values of pKa2 and pKa3
[16] = Compound was tested for equilibrium constants (pKa3) of the (carboxyalkyl) pyridinone corresponds to the […] function potentiometrically; assay type: physicochemical; details: read-out: pKa3; how it was run: as §3
[17] = Compound was tested for equilibrium constants (pKa3) of the (carboxyalkyl) pyridinone corresponds to the […] function spectrophotometrically..; assay type: physicochemical; details: read-out: pKa3; how it was run: as §5
[18] = tested on: Rattus norvegicus; test: The amount iron excretion in the bile duct-cannulated rats when iron chelator administered orally at dose 122 mg/kg; assay type: functional; details: route oral; how it was run: as §1
[19] = tested on: Rattus norvegicus; test: The amount iron excretion in the bile duct-cannulated rats when iron chelator administered subcutaneously at dose 122 mg/kg; assay type: functional; details: route subcutaneous; how it was run: as §1
[20] = tested on: Rattus norvegicus; test: The dose of the iron chelator administered in the bile duct-cannulated rats.; assay type: functional; how it was run: as §1
[21] = tested on: Rattus norvegicus; test: The amount iron excretion in the bile duct-cannulated rats when iron chelator administered orally.; assay type: functional; how it was run: as §1
[22] = tested on: Rattus norvegicus; test: The amount iron excretion in the bile duct-cannulated rats when iron chelator administered subcutaneously.; assay type: functional; how it was run: as §1
[23] = tested on: Rattus norvegicus; test: The amount iron excretion in the bile duct-cannulated rats when iron chelator administered subcutaneously at dose 100 mg/kg; assay type: functional; details: route subcutaneous
How it was run: (§6)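 Male Fischer rats (200–240 g), non-iron-overloaded and bile duct-cannulated, were kept in metabolic cages. Control bile and urine were collected for 3 h, then compound was given (subcutaneously or by gavage). Bile was collected at 3-h intervals over 24 h, with urine pooled over 24 h. Buprenorphine was given for analgesia. Iron was read by bathophenanthroline colorimetry (535 nm) after acid digestion (65 °C, 4 h) against iron standards.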

[24] = Compound was determined for their affinity constants(log K2) with Fe(III) complex; assay type: ADME; how it was run: as §4
[25] = tested on: Rattus norvegicus; test: The amount iron excretion in the bile duct-cannulated rats when iron chelator administered orally at dose 100 mg/kg; assay type: functional; details: route oral; how it was run: as §6

logD [1]: -0.66
SMILES: CCN(C)C(=O)CCn1ccc(=O)c(O)c1C

logD [1]: -0.32
SMILES: CCc1c(O)c(=O)ccn1CCCO
Iron excretion [2]: 634 µg/kg | Iron excretion [3]: 265 µg/kg

logD [1]: -0.46
SMILES: COC(Cn1ccc(=O)c(O)c1C)OC

logD [1]: 0.03
SMILES: C=CCn1ccc(=O)c(O)c1C

Log K3 [4]: 9.4 | Log K2 [5]: 11.6 | pKa [6]: 3.31 | Log K1 [7]: 15.7 | pKa [9]: 3.34 | pKa [10]: 9.77 | Log beta3 [12]: 36.8 | pKa [13]: 9.75 | logD [1]: -0.66 | pKa [14]: 9.77 | pKa [15]: 9.75
SMILES: CCc1c(O)c(=O)ccn1CCO
Iron excretion [8]: 819 µg/kg | Iron excretion [11]: 698 µg/kg

logD [1]: -0.82
SMILES: CCNC(=O)CCn1ccc(=O)c(O)c1C

logD [1]: -0.77
SMILES: Cc1c(O)c(=O)ccn1CC(C)(C)O

logD [1]: 0.05
SMILES: CCc1nccc(O)c1O

logD [1]: 0.05
SMILES: Cc1c(O)c(=O)ccn1C(C)C

logD [1]: -0.31
SMILES: CCn1ccc(=O)c(O)c1C

logD [1]: -1.55
SMILES: Cc1c(O)c(=O)ccn1CCN

Log K3 [4]: 7.9 | Log K2 [5]: 11.4 | pKa [6]: 3.12 | Log K1 [7]: 16.6 | pKa [9]: 3.22 | pKa [10]: 9.89 | pKa [16]: 9.89 | Log beta3 [12]: 37 | logD [1]: -1.6 | pKa [17]: 9.91 | pKa [15]: 9.91
SMILES: CCc1c(O)c(=O)ccn1CCC(=O)O

logD [1]: -0.75
SMILES: Cc1c(O)c(=O)ccn1CCCCO

logD [1]: 1.89
SMILES: CCCCCCn1ccc(=O)c(O)c1C

logD [1]: -0.21
SMILES: CCc1c(O)c(=O)ccn1C

logD [1]: 0.04
SMILES: CCc1c(O)c(=O)ccn1CCOC

logD [1]: 0.47
SMILES: C=CCn1ccc(=O)c(O)c1CC

logD [1]: 0.7
SMILES: CCCn1ccc(=O)c(O)c1CC

logD [1]: 0.73
SMILES: CCc1c(O)c(=O)ccn1C(C)C

logD [1]: -0.47
SMILES: Cc1c(O)c(=O)ccn1CCC(=O)NC(C)C

logD [1]: -0.24
SMILES: CCOC(=O)CCn1ccc(=O)c(O)c1C

logD [1]: -1
SMILES: Cc1c(O)c(=O)ccn1CCC(=O)N(C)C

logD [1]: 0.7
SMILES: CCCCn1ccc(=O)c(O)c1C

logD [1]: 1.22
SMILES: CCCCn1ccc(=O)c(O)c1CC

Further lines, the molecule ahead of its results:

SMILES: CCOCCCn1ccc(=O)c(O)c1CC
logD [1]: 0.72

SMILES: CCOCCCn1ccc(=O)c(O)c1C
logD [1]: 0.12

SMILES: COC(=O)CCn1ccc(=O)c(O)c1C
logD [1]: -0.77

SMILES: Cc1c(O)c(=O)ccn1CCCC(=O)O
logD [1]: -2.75

SMILES: Cc1c(O)c(=O)ccn1CC(C)C
logD [1]: 0.65

SMILES: Cc1c(O)c(=O)ccn1CCC(=O)O
pKa [6]: 3.1 | pKa [9]: 3.19 | pKa [10]: 9.49 | pKa [16]: 9.49 | logD [1]: -2.92 | pKa [17]: 9.51 | pKa [15]: 9.51

SMILES: CNC(=O)CCn1ccc(=O)c(O)c1C
logD [1]: -1.15

SMILES: COCC(C)n1ccc(=O)c(O)c1C (stereo unspecified)
logD [1]: -0.26

SMILES: Cc1c(O)c(=O)ccn1CCCO
Iron excretion [8]: 414 µg/kg | Iron excretion [11]: 383 µg/kg | logD [1]: […]

SMILES: CNC(=O)CCCn1ccc(=O)c(O)c1C
logD [1]: -1.08

SMILES: Cc1c(O)c(=O)ccn1CCO
Iron excretion [18]: 272 µg/kg | pKa [6]: 3.44 | pKa [9]: 3.43 | pKa [10]: 9.65 | Iron excretion [19]: 353 µg/kg | pKa [13]: 9.72 | logD [1]: -1.1 | pKa [14]: 9.65 | pKa [15]: 9.72

SMILES: COCCn1ccc(=O)c(O)c1C
logD [1]: -0.41

SMILES: CCc1c(O)c(=O)ccn1CCCCO
logD [1]: -0.28

SMILES: CCOC(Cn1ccc(=O)c(O)c1C)OCC
logD [1]: 0.21

SMILES: Cc1c(O)c(=O)ccn1C(CO)CO
logD [1]: -1.7

SMILES: Cc1c(O)c(=O)ccn1CC(O)CO (stereo unspecified)
Dose [20]: 143 mg/kg | Iron excretion [21]: 104 µg/kg | Iron excretion [22]: 142 µg/kg

SMILES: CCCNC(=O)CCn1ccc(=O)c(O)c1C
logD [1]: -0.4

SMILES: CCCCCn1ccc(=O)c(O)c1C
logD [1]: 1.24

SMILES: CCc1c(O)c(=O)ccn1CCCC(=O)O
pKa [6]: 3.21 | pKa [9]: 3.42 | pKa [10]: 9.89 | pKa [16]: 9.89 | logD [1]: -1.38 | pKa [17]: 9.99 | pKa [15]: 9.99

SMILES: CCc1c(O)c(=O)ccn1CC
logD [1]: 0.23

SMILES: Cc1c(O)c(=O)ccn1C [DEFERIPRONE]
Iron excretion [23]: 292 µg/kg | Log K3 [4]: 9.8 | Log K2 [24]: 12.2 | Log K1 [7]: 14.9 | Iron excretion [25]: 351 µg/kg | logD [1]: -0.77 | pKa [15]: 9.64

SMILES: Cc1nccc(O)c1O
logD [1]: -0.5

SMILES: CCN(CC)C(=O)CCn1ccc(=O)c(O)c1C
logD [1]: -0.36
